This is an account of results in ChEMBL document CHEMBL1781883, “Design of novel neurokinin 1 receptor antagonists based on conformationally constrained aromatic amino acids and discovery of a potent chimeric opioid agonist-neurokinin 1 receptor antagonist” (J Med Chem, 2011).

The source made the active and inactive calls. No cut-off for these calls is given here.

The target in experiment [1] is T1, Substance-P receptor (Homo sapiens, UniProt P25103). In words: Agonist activity at human NK1 receptor expressed in CHO-K1 cells at 10^-4 M after 30 mins by aequorin luminescence assay. The format is functional, cell-based. The procedure, abridged: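 CHO-K1 cells stably expressing human NK1R and transfected with apoaequorin; loaded 4 h with 5 μM coelenterazine h in BSA-medium, diluted 10-fold, further 30 min. Compound added to wells; cells (2.5 × 10^4) injected, light read every second for 30 s, then 10 nM ATP injected as positive control and read 10 s more. Duplicates; expressed as % of luminescence at 10^-4 M SP.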
T1 sequence (P25103 whole entry): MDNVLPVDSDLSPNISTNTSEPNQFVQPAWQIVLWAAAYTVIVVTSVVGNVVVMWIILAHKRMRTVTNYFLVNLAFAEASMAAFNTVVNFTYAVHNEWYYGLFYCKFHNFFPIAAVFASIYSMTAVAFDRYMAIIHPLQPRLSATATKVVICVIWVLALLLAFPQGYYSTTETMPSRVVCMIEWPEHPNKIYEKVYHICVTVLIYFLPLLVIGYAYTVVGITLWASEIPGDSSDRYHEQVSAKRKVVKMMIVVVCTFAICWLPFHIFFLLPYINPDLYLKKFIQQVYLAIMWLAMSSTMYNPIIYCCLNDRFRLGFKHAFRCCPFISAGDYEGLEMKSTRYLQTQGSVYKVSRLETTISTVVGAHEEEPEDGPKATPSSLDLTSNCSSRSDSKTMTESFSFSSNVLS

In experiment [2] the target is T1, Substance-P receptor. As to the kind of experiment: Antagonist activity at human NK1 receptor expressed in CHO-K1 cells assessed as inhibition of substance P-induced calcium-dependent aequorine luminescence. The format is functional, cell-based. The conditions noted are these: read-out: pA2 (converted). The procedure, abridged: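 Aequorin-expressing CHO-K1/hNK1 cells charged 4 h with 5 μM coelenterazine h, then diluted and held 30 min. SP series 10^-11 to 10^-4 M combined with test compound at 10^-8 to 10^-4 M; cell injection started 30 s luminescence read, then 10 nM ATP control.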

Experiment [3] has as its target T1, Substance-P receptor. As to the kind of experiment: Displacement of [3H]SP from human recombinant NK1 receptor expressed in CHO cells after 20 mins by liquid scintillation counting. It counts as cell-based. In short, it runs like this:
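Crude membranes from hNK1/CHO cells; 20 µg incubated with 0.4 nM [3H]SP and six test concentrations in duplicate, 50 mM Tris pH 7.4 with 5 mM MgCl2, bacitracin, bestatin, captopril, PMSF; 25 °C, 20 min. Nonspecific binding with 10 µM SP. Filtration on PEI-soaked GF/B, scintillation counting; IC50 by nonlinear regression, Ki by Cheng–Prusoff; three independent experiments, mean ± SEM.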

Experiment [4] has as its target T1, Substance-P receptor. In words: Antagonist activity at NK1 receptor. It counts as functional.

As for `CC(=O)N[C@H]1Cc2ccccc2[C@@H](c2ccccc2)N(CC(=O)N(C)Cc2cc(C(F)(F)F)cc(C(F)(F)F)c2)C1=O`, the outcome at Substance-P receptor [1] was inactive.

Consider `CC(=O)N[C@H]1Cc2ccccc2CN(CC(=O)N(C)Cc2cc(C(F)(F)F)cc(C(F)(F)F)c2)C1=O`, for which, at Substance-P receptor [1], the outcome was inactive. The Kb on Substance-P receptor [2] was 3.98 nM. On Substance-P receptor [3], the Ki stood at 27 nM.

Molecule `O=C1O[C@@H](Cc2c[nH]c3ccccc23)C(=O)N1Cc1cc(C(F)(F)F)cc(C(F)(F)F)c1` showed an IC50 against Substance-P receptor [4] of 25 nM.

Turning to `CC(=O)N1Cc2ccccc2C[C@H]1C(=O)NCc1cc(C(F)(F)F)cc(C(F)(F)F)c1`, the result at Substance-P receptor [1] was inactive.

On to `CC(=O)N[C@@H]1Cc2c([nH]c3ccccc23)CN(CC(=O)N(C)Cc2cc(C(F)(F)F)cc(C(F)(F)F)c2)C1=O`, for which the outcome at Substance-P receptor [1] was inactive.

In the case of `CC(=O)N[C@@H]1Cc2ccccc2[C@@H](c2ccccc2)N(CC(=O)N(C)Cc2cc(C(F)(F)F)cc(C(F)(F)F)c2)C1=O`, the outcome at Substance-P receptor [1] was inactive.

`CC(=O)N1Cc2[nH]c3ccccc3c2C[C@@H]1C(=O)N(C)Cc1cc(C(F)(F)F)cc(C(F)(F)F)c1`: the result on Substance-P receptor [1] was inactive.

For `CC(=O)N[C@H]1Cc2c([nH]c3ccccc23)CN(CC(=O)N(C)Cc2cc(C(F)(F)F)cc(C(F)(F)F)c2)C1=O`, the result on Substance-P receptor [1] was inactive.

As for `CC(=O)N1Cc2[nH]c3ccccc3c2C[C@H]1C(=O)N(C)Cc1cc(C(F)(F)F)cc(C(F)(F)F)c1`, the outcome on Substance-P receptor [1] was inactive.

As for `CC(=O)N[C@H]1Cc2ccccc2CN(CC(=O)NCc2cc(C(F)(F)F)cc(C(F)(F)F)c2)C1=O`, on Substance-P receptor [1], the result was inactive. Further, the Kb on Substance-P receptor [2] is 631 nM. The Ki on Substance-P receptor [3] is 387 nM.

For `CC(=O)N[C@H]1Cc2ccccc2[C@@H](c2ccccc2)N(CC(=O)NCc2cc(C(F)(F)F)cc(C(F)(F)F)c2)C1=O`, on Substance-P receptor [1], the result was inactive.

As to `CC(=O)N1Cc2ccccc2C[C@H]1C(=O)N(C)Cc1cc(C(F)(F)F)cc(C(F)(F)F)c1`, the outcome on Substance-P receptor [1] was inactive. Also, on Substance-P receptor [2], the Kb is 31.6 nM. Also, at Substance-P receptor [3], the Ki came out at 32 nM.

Turning to `CC(=O)N[C@H]1Cc2c([nH]c3ccccc23)CN(Cc2cc(C(F)(F)F)cc(C(F)(F)F)c2)C1=O`, the result on Substance-P receptor [1] was inactive.
